Data from ChEMBL document CHEMBL4251598, “Development of novel bis-pyrazole derivatives as antitumor agents with potent apoptosis induction effects and DNA damage” (Eur J Med Chem, 2018).
pIC50: −log10 of the molar value. Activity calls are given as the source filed them. The calls are words filed in the database; no cut-off is given here.

How the values were obtained:
HCT-116 = experiment: Antiproliferative activity against human HCT116 cells after 72 hrs by MTT assay; format: functional, cell-based; details: HCT-116, 72 h
Procedure, shortened: (§1)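 Cells in DMEM with 10% FBS, 10^4 cells/mL, adhered overnight at 37 °C, 5% CO2. Treated in triplicate with a range of concentrations for 72 h. MTT (5 mg/mL solution) added for the last 4 h, formazan dissolved in DMSO, absorbance read at 570 nm. IC50 calculated from percent inhibition. Mean ± SD of three independent experiments.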

SMMC-7721 [1] = experiment: Antiproliferative activity against human SMMC7721 cells after 72 hrs by MTT assay; format: functional, cell-based; details: SMMC-7721, 72 h; procedure, shortened: as §1
SGC-7901 = experiment: Antiproliferative activity against human SGC7901 cells after 72 hrs by MTT assay; format: functional, cell-based; details: SGC-7901, 72 h; procedure, shortened: as §1
SMMC-7721 [2] = experiment: Antiproliferative activity against human SMMC7721 cells assessed as inhibition of cell proliferation at 25 uM after 72 hrs by MTT assay relative to control; format: functional; details: SMMC-7721, 72 h
Procedure, shortened: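 Cells in DMEM with 10% FBS, plated at 10^4 cells/mL, adhered overnight. Treated at 25 μM for 72 h. MTT added for the last 4 h, formazan dissolved in DMSO, A570 read. Inhibition expressed as percent of untreated. Mean + SD from three separate measurements.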

PC-3 = experiment: Induction of apoptosis in human PC3 cells; format: functional, cell-based
SMMC-7721 [3] = experiment: Induction of apoptosis in human SMMC7721 cells assessed as apoptotic cells at 3.2 uM after 72 hrs by FITC-Annexin-V/7AAD/propidium iodide staining based flow cytometry relative to control; format: functional
Procedure, shortened: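 SMMC-7721 cells cultured overnight, then treated in triplicate with 0.2, 0.8 or 3.2 μM, vehicle, or ADM (3.2 μM) for 72 h. Stained with annexin V and PI (methods section: APC-annexin V/7-AAD) for 15 min at room temperature. Mean ± SD of three independent experiments.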

SMMC-7721 [4] = experiment: Induction of DNA double stranded breaks in human SMMC7721 cells assessed as increase in H2AX phosphorylation at S139 at 0.8 uM after 72 hrs by Western blot analysis; format: functional, cell-based
Procedure, shortened: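 SMMC-7721 cells treated with vehicle, compound at 0.2, 0.8 or 3.2 μM, or ADM for 72 h. Lysates immunoblotted for H2AX pS139, p-p53 (Ser15), total p53 and β-actin, with ECL detection. Signals quantified by densitometry relative to β-actin, mean ± SD of three experiments.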

Row | Structure (SMILES) | pIC50 (HCT-116) | pIC50 (SMMC-7721 [1]) | pIC50 (SGC-7901) | inhibition at 25 µM (SMMC-7721 [2]) [%] | further results
1 | Cc1nn(C)c(Oc2ccc(OC(F)(F)F)cc2)c1/C=N\OCc1c(Cl)c(-c2ccc(Cl)cc2)nn1C | 5.52 | 5.06 | 5.49 | 80 | –
2 | CCc1nn(C)c(CO/N=C/c2c(C)nn(C)c2Oc2ccc(C)cc2)c1Cl | – | – | – | < 80 | –
3 | CCc1nn(C)c(CO/N=C/c2c(C)nn(C)c2Oc2ccccc2F)c1Cl | – | – | – | < 80 | –
4 | Cc1nn(C)c(Oc2ccc(OC(F)(F)F)cc2)c1/C=N\OCc1c(Cl)c(-c2ccc(F)cc2)nn1C | 5.64 | 5.28 | 5.53 | 80 | –
5 | Cc1nn(C)c(Oc2ccc(F)cc2)c1/C=N\OCc1c(Cl)c(-c2ccc(Cl)cc2)nn1C | 5.14 | 5.49 | 5.35 | 80 | –
6 | CCc1nn(C)c(CO/N=C/c2c(C)nn(C)c2Oc2ccc(I)cc2)c1Cl | – | – | – | < 80 | –
7 | CCc1nn(C)c(CO/N=C\c2c(C)nn(C)c2Oc2ccc(OC)cc2)c1Cl | – | – | – | < 80 | –
8 | CCc1nn(C)c(CO/N=C/c2c(C)nn(C)c2Oc2ccccc2C)c1Cl | – | – | – | < 80 | –
9 | CCc1nn(C)c(CO/N=C\c2c(C)nn(C)c2Oc2ccccc2OC(F)(F)F)c1Cl | – | – | – | < 80 | –
10 | Cc1nn(C)c(Oc2ccc(Cl)cc2)c1/C=N\OCc1c(Cl)c(-c2ccc(F)cc2)nn1C | 5.22 | 5.10 | 5.09 | 80 | –
11 | CCOC(=O)c1cc(-c2ccccc2)nn1Cc1ccc(Cl)nc1 | – | – | – | – | pIC50 (PC-3): 4.82
12 | CCc1nn(C)c(CO/N=C/c2c(C)nn(C)c2Oc2cccc(Cl)c2)c1Cl | – | – | – | < 80 | –
13 | Cc1ccc(Oc2c(/C=N\OCc3c(Cl)c(-c4ccc(Cl)cc4)nn3C)c(C)nn2C)cc1 | 5.55 | 5.23 | 5.43 | 80 | –
14 | COc1cccc2c1C(=O)c1c(O)c3c(c(O)c1C2=O)C[C@@](O)(C(=O)CO)C[C@@H]3O[C@H]1C[C@H](N)[C@H](O)[C@H](C)O1.Cl [DOXORUBICIN HYDROCHLORIDE] | 5.64 | 5.57 | 5.39 | 80 | Activity (SMMC-7721 [3]): 47.5%; Activity (SMMC-7721 [4]): Active
15 | CCc1nn(C)c(CO/N=C\c2c(C)nn(C)c2Oc2ccc(OC(F)(F)F)cc2)c1Cl | – | – | – | < 80 | –
16 | CCc1nn(C)c(CO/N=C/c2c(C)nn(C)c2Oc2ccccc2Cl)c1Cl | – | – | – | < 80 | –
17 | CCc1nn(C)c(CO/N=C/c2c(C)nn(C)c2Oc2ccc(Br)cc2)c1Cl | – | – | – | < 80 | –
18 | CCc1nn(C)c(CO/N=C/c2c(C)nn(C)c2Oc2ccccc2OC)c1Cl | – | – | – | < 80 | –
19 | CCc1nn(C)c(CO/N=C/c2c(C)nn(C)c2Oc2ccc(F)cc2)c1Cl | – | – | – | < 80 | –
20 | Cc1nn(C)c(Oc2ccc(Cl)cc2)c1/C=N\OCc1c(Cl)c(-c2ccc(Cl)cc2)nn1C | 5.33 | 5.17 | 5.12 | 80 | –
21 | CCc1nn(C)c(CO/N=C/c2c(C)nn(C)c2Oc2ccc(Cl)cc2)c1Cl | – | – | – | < 80 | –
22 | Cc1ccc(Oc2c(/C=N\OCc3c(Cl)c(-c4ccc(F)cc4)nn3C)c(C)nn2C)cc1 | 5.54 | 5.28 | 5.34 | 80 | –
23 | COc1ccc(Oc2c(/C=N\OCc3c(Cl)c(-c4ccc(F)cc4)nn3C)c(C)nn2C)cc1 | 5.93 | 5.69 | 5.55 | 80 | –
24 | Cc1nn(C)c(Oc2ccc(F)cc2)c1/C=N\OCc1c(Cl)c(-c2ccc(F)cc2)nn1C | 5.10 | 5.18 | 5.15 | 80 | –
25 | CCc1nn(C)c(CO/N=C/c2c(C)nn(C)c2Oc2cccc(C)c2)c1Cl | – | – | – | < 80 | –
26 | Cc1nn(C)c(Oc2ccc(Br)cc2)c1/C=N\OCc1c(Cl)c(-c2ccc(Cl)cc2)nn1C | 5.23 | 5.15 | 5.22 | 80 | –
27 | O=c1[nH]cc(F)c(=O)[nH]1 [FLUOROURACIL] | 4.53 | 4.42 | 4.46 | – | –
